# In ChEMBL document CHEMBL1157912, “Impact of nature and length of linker incorporated in agonists on toll-like receptor 9-mediated immune responses” (J Med Chem, 2010):
# Activity calls are given as the source filed them. No cut-off for these calls is given here.
# Legend:
# [1] = target: T1, Toll-like receptor 9 (Homo sapiens) (UniProt Q9NR96); assay: Induction of TLR9-mediated immune stimulation in human PBMC assessed as IL12 production at 2 ug/ml after 24 hrs by luminex multiplex assay (RVb = 0.00 ng/ml)
# T1 sequence (whole entry): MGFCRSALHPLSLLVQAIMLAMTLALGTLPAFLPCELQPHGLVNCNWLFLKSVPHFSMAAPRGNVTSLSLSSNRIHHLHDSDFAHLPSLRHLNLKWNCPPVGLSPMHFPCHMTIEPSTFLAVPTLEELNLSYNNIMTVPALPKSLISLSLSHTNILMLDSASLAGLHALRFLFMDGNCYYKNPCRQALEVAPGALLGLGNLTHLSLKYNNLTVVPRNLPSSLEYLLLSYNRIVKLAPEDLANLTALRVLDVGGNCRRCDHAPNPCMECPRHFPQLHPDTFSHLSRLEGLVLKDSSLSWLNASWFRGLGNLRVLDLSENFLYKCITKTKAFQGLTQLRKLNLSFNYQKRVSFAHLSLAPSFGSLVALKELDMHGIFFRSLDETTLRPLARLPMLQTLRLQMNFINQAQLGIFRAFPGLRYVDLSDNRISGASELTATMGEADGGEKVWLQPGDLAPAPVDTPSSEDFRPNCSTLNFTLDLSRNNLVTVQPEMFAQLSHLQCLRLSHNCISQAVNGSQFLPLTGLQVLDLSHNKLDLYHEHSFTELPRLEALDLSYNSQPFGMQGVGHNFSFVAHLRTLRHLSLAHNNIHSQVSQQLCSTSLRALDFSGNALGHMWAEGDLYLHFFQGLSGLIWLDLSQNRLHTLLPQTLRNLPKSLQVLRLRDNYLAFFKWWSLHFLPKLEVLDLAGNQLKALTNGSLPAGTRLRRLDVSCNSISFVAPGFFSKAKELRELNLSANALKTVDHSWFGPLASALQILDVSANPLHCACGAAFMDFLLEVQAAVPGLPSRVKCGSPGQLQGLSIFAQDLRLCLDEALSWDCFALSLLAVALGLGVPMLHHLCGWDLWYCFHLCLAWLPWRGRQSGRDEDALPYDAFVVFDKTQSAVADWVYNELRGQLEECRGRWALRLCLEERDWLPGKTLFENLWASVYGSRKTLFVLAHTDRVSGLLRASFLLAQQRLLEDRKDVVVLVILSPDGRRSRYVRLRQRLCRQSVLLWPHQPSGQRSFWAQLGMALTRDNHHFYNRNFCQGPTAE
# Mus musculus = assay: Immunostimulatory activity in C57BL/6 mouse assessed as increase in serum IL12 level at 1 mg/kg, sc after 2 hrs by ELISA; type: functional, organism-based; design: dose 1 mg/kg
# Summary of the method: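 Female C57BL/6 mice (n=3) received a single subcutaneous agonist dose of 1 mg/kg. Blood was taken by retro-orbital bleeding 2 h later, and serum IL-12 was measured by sandwich ELISA. Values are the mean of three mice ± SD.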
# [2] = target: T1, Toll-like receptor 9 (Homo sapiens); assay: Induction of TLR9-mediated immune stimulation in human PBMC assessed as IL1Ralpha production at 2 ug/ml after 24 hrs by luminex multiplex assay (RVb = 0.12 +/- 0.03 ng/ml)
# [3] = target: T2, Toll-like receptor 9 (Mus musculus) (UniProt Q9EQU3); assay: Induction of TLR9-mediated IL6 production in C57BL/6 mouse spleen cells after 24 hrs by ELISA; type: cell-based
# T2 sequence (whole entry): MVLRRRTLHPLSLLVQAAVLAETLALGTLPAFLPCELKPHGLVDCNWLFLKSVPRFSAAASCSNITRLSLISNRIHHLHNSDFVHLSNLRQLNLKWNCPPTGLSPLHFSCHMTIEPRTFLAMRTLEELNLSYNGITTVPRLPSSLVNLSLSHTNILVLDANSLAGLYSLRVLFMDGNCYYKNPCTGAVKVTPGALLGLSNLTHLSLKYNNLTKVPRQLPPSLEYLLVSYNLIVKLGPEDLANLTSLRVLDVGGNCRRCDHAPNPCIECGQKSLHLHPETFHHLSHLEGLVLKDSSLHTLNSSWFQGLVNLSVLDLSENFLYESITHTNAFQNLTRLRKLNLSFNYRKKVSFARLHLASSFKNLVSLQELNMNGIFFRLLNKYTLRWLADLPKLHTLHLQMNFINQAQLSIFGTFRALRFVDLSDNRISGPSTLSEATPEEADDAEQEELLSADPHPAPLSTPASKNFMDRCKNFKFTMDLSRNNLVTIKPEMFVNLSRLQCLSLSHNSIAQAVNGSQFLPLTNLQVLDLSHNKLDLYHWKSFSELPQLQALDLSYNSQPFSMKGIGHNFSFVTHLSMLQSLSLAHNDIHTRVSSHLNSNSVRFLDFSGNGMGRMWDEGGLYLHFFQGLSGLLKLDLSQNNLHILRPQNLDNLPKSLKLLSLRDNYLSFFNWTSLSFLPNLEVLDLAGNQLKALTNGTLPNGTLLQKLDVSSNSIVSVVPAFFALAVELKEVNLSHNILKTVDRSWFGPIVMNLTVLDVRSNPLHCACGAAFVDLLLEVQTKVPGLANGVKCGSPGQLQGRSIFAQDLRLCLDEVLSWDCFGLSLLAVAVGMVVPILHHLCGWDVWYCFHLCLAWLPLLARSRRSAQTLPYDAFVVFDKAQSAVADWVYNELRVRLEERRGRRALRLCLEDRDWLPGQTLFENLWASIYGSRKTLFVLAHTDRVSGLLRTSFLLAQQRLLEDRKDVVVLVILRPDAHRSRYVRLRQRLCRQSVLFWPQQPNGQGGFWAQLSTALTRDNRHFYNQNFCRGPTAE
# Summary of the method: (§1)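 C57BL/6 mouse spleen cells were cultured with agonists at 0.1, 0.3, 1, 3 and 10 μg/mL for 24 h. Secreted IL-12 and IL-6 in the supernatants were measured by ELISA. Values are averages of triplicate wells from one representative of at least two independent experiments.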
# [4] = target: T1, Toll-like receptor 9 (Homo sapiens); assay: Induction of TLR9-mediated immune stimulation in human PBMC assessed as MIP1alpha production at 2 ug/ml after 24 hrs by luminex multiplex assay (RVb = 0.01 ng/ml)
# [5] = target: T1, Toll-like receptor 9 (Homo sapiens); assay: Induction of TLR9-mediated immune stimulation in human PBMC assessed as RANTES production at 10 ug/ml after 24 hrs by luminex multiplex assay (RVb = 0.05 +/- 0.04 ng/ml)
# [6] = target: T1, Toll-like receptor 9 (Homo sapiens); assay: Induction of TLR9-mediated immune stimulation in human PBMC assessed as IL2R production at 2 ug/ml after 24 hrs by luminex multiplex assay (RVb = 0.02 +/- 0.01 ng/ml)
# [7] = target: T1, Toll-like receptor 9 (Homo sapiens); assay: Induction of TLR9-mediated immune stimulation in human PBMC assessed as MIP1beta production at 10 ug/ml after 24 hrs by luminex multiplex assay (RVb = 0.03 +/- 0.02 ng/ml)
# [8] = target: T2, Toll-like receptor 9 (Mus musculus); assay: Induction of TLR9-mediated IL12 production in C57BL/6 mouse spleen cells after 24 hrs by ELISA; type: cell-based; summary of the method: as §1
# [9] = target: T1, Toll-like receptor 9 (Homo sapiens); assay: Induction of TLR9-mediated immune stimulation in human PBMC assessed as MIP1beta production at 2 ug/ml after 24 hrs by luminex multiplex assay (RVb = 0.03 +/- 0.02 ng/ml)
SMILES,Activity [1] [ng/mL],Activity (Mus musculus),Activity [2] [ng/mL],Activity [3],Activity [4] [ng/mL],Activity [5] [ng/mL],Activity [6] [ng/mL],Activity [7] [ng/mL],Activity [8],Activity [9] [ng/mL]
Cc1cn([C@H]2C[C@H](OCCOCCOCCOCCOCCOCCOP(=O)(S)O[C@H]3C[C@H](n4cc(C)c(=O)[nH]c4=O)O[C@@H]3COP(=O)(S)O[C@H]3[C@@H](O)[C@H](n4ccc(N)nc4=O)O[C@@H]3COP(=O)(S)O[C@H]3C[C@H](n4cc(C)c(=O)[nH]c4=O)O[C@@H]3COP(=O)(S)O[C@H]3C[C@H](n4cc(C)c(=O)[nH]c4=O)O[C@@H]3COP(=O)(S)O[C@H]3C[C@H](n4ccc5c(=O)[nH]c(N)nc54)O[C@@H]3COP(=O)(S)O[C@H]3[C@@H](O)[C@H](n4ccc(N)nc4=O)O[C@@H]3COP(=O)(S)O[C@H]3C[C@H](n4cc(C)c(=O)[nH]c4=O)O[C@@H]3COP(=O)(S)O[C@H]3[C@@H](O)[C@H](n4cnc5c(=O)[nH]c(N)nc54)O[C@@H]3COP(=O)(S)O[C@H]3C[C@H](n4cc(C)c(=O)[nH]c4=O)O[C@@H]3COP(=O)(S)O[C@H]3[C@@H](O)[C@H](n4ccc(N)nc4=O)O[C@@H]3COP(=O)(S)O[C@H]3C[C@H](n4cc(C)c(=O)[nH]c4=O)O[C@@H]3CO)[C@@H](COP(=O)(S)O[C@H]3[C@@H](O)[C@H](n4ccc(N)nc4=O)O[C@@H]3COP(=O)(S)O[C@H]3C[C@H](n4cc(C)c(=O)[nH]c4=O)O[C@@H]3COP(=O)(S)O[C@H]3C[C@H](n4cc(C)c(=O)[nH]c4=O)O[C@@H]3COP(=O)(S)O[C@H]3C[C@H](n4ccc5c(=O)[nH]c(N)nc54)O[C@@H]3COP(=O)(S)O[C@H]3[C@@H](O)[C@H](n4ccc(N)nc4=O)O[C@@H]3COP(=O)(S)O[C@H]3C[C@H](n4cc(C)c(=O)[nH]c4=O)O[C@@H]3COP(=O)(S)O[C@H]3[C@@H](O)[C@H](n4cnc5c(=O)[nH]c(N)nc54)O[C@@H]3COP(=O)(S)O[C@H]3C[C@H](n4cc(C)c(=O)[nH]c4=O)O[C@@H]3COP(=O)(S)O[C@H]3[C@@H](O)[C@H](n4ccc(N)nc4=O)O[C@@H]3COP(=O)(S)O[C@H]3C[C@H](n4cc(C)c(=O)[nH]c4=O)O[C@@H]3CO)O2)c(=O)[nH]c1=O (stereo not given in full),0.12,inactive,10.7,Dose-dependent effect,0.05,1.32,0.11,0.9,Dose-dependent effect,0.11
Cc1cn([C@H]2C[C@H](OCCC(O)CCOP(=O)(S)O[C@H]3C[C@H](n4cc(C)c(=O)[nH]c4=O)O[C@@H]3COP(=O)(S)O[C@H]3[C@@H](O)[C@H](n4ccc(N)nc4=O)O[C@@H]3COP(=O)(S)O[C@H]3C[C@H](n4cc(C)c(=O)[nH]c4=O)O[C@@H]3COP(=O)(S)O[C@H]3C[C@H](n4cc(C)c(=O)[nH]c4=O)O[C@@H]3COP(=O)(S)O[C@H]3C[C@H](n4ccc5c(=O)[nH]c(N)nc54)O[C@@H]3COP(=O)(S)O[C@H]3[C@@H](O)[C@H](n4ccc(N)nc4=O)O[C@@H]3COP(=O)(S)O[C@H]3C[C@H](n4cc(C)c(=O)[nH]c4=O)O[C@@H]3COP(=O)(S)O[C@H]3[C@@H](O)[C@H](n4cnc5c(=O)[nH]c(N)nc54)O[C@@H]3COP(=O)(S)O[C@H]3C[C@H](n4cc(C)c(=O)[nH]c4=O)O[C@@H]3COP(=O)(S)O[C@H]3[C@@H](O)[C@H](n4ccc(N)nc4=O)O[C@@H]3COP(=O)(S)O[C@H]3C[C@H](n4cc(C)c(=O)[nH]c4=O)O[C@@H]3CO)[C@@H](COP(=O)(S)O[C@H]3[C@@H](O)[C@H](n4ccc(N)nc4=O)O[C@@H]3COP(=O)(S)O[C@H]3C[C@H](n4cc(C)c(=O)[nH]c4=O)O[C@@H]3COP(=O)(S)O[C@H]3C[C@H](n4cc(C)c(=O)[nH]c4=O)O[C@@H]3COP(=O)(S)O[C@H]3C[C@H](n4ccc5c(=O)[nH]c(N)nc54)O[C@@H]3COP(=O)(S)O[C@H]3[C@@H](O)[C@H](n4ccc(N)nc4=O)O[C@@H]3COP(=O)(S)O[C@H]3C[C@H](n4cc(C)c(=O)[nH]c4=O)O[C@@H]3COP(=O)(S)O[C@H]3[C@@H](O)[C@H](n4cnc5c(=O)[nH]c(N)nc54)O[C@@H]3COP(=O)(S)O[C@H]3C[C@H](n4cc(C)c(=O)[nH]c4=O)O[C@@H]3COP(=O)(S)O[C@H]3[C@@H](O)[C@H](n4ccc(N)nc4=O)O[C@@H]3COP(=O)(S)O[C@H]3C[C@H](n4cc(C)c(=O)[nH]c4=O)O[C@@H]3CO)O2)c(=O)[nH]c1=O (stereo not given in full),0.14,Active,8.94,Dose-dependent effect,0.05,1.15,0.03,0.61,Dose-dependent effect,0.12
